Data as given in ChEMBL document CHEMBL4480454, “Parvifoline Derivatives as Tubulin Polymerization Inhibitors” (J Nat Prod, 2019).
Active and inactive are the calls of the source. The calls are words filed in the database; no cut-off is given here.

Tests used:
Sus scrofa [1] = species: Sus scrofa; experiment: Inhibition of porcine brain tubulin alpha/beta polymerization at 10 uM measured every minute for 60 mins relative to colchicine
Procedure, shortened: (§1)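 Turbidity assay with porcine brain α,β-tubulin (97%), final 2 mg/mL, in pH 6.9 buffer of 80.0 mM PIPES sesquisodium, 2.0 mM MgCl2, 0.5 mM EGTA and 1.0 mM GTP. Tubulin added at 0 °C to compound in DMSO, then A450 read every minute for 60 min at 37 °C. Time-zero reading subtracted. […] Triplicate; ANOVA with Tukey test.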

Sus scrofa [2] = species: Sus scrofa; experiment: Inhibition of porcine brain tubulin alpha/beta polymerization at 10 uM measured every minute for 90 mins relative to colchicine
Sus scrofa [3] = species: Sus scrofa; experiment: Inhibition of porcine brain tubulin alpha/beta polymerization at 50 uM measured every minute for 60 mins relative to colchicine; procedure, shortened: as §1
Sus scrofa [4] = species: Sus scrofa; experiment: Inhibition of porcine brain tubulin alpha/beta polymerization at 50 uM measured every minute for 90 mins relative to colchicine
Sus scrofa [5] = species: Sus scrofa; experiment: Competitive inhibition of colchicine binding to porcine brain tubulin alpha/beta polymerization at 10 to 50 uM preincubated for 30 mins followed by 50 uM colchicine addition and measured after 60 mins by fluorescence assay
Procedure, shortened: (§2)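 Porcine brain α,β-tubulin (97%) in general buffer pH 6.9 (80.0 mM PIPES sesquisodium, 2.0 mM MgCl2, 0.5 mM EGTA), no GTP, final 1 mg/mL, added at 0 °C to compound in DMSO (final 10, 20, 50 μM). […] DMSO control included.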

Sus scrofa [6] = species: Sus scrofa; experiment: Competitive inhibition of colchicine binding to porcine brain tubulin alpha/beta polymerization at 10 to 50 uM preincubated for 30 mins followed by 5 uM colchicine addition and measured after 60 mins by fluorescence assay; procedure, shortened: as §2
HeLa = experiment: Cytotoxicity against human HeLa cells assessed as reduction in cell viability after 72 hrs by SRB assay; type: functional, cell-based
HCT-116 = experiment: Cytotoxicity against human HCT116 cells assessed as reduction in cell viability after 72 hrs by SRB assay; type: functional, cell-based; conditions: HCT-116, 72 h
Sus scrofa [7] = species: Sus scrofa; experiment: Induction of porcine brain tubulin alpha/beta polymerization at 10 uM measured every minute for 30 mins

Row | inhibition (Sus scrofa [1]) | inhibition (Sus scrofa [2]) | inhibition (Sus scrofa [3]) | inhibition (Sus scrofa [4]) | inhibition (Sus scrofa [5]) | inhibition (Sus scrofa [6]) | Activity (Sus scrofa [7]) | Structure (SMILES) | IC50 (HeLa) | IC50 (HCT-116)
1 | 89.9% | 97.9% | 51.8% | 78.5% | inactive | inactive |  | Cc1cc2c(cc1OC(=O)c1ccccc1)[C@H](C)CCC[C@]1(C)O[C@H]21 | 3300 nM | 5000 nM
2 | 11.8% | 56.3% | 46.2% | 58.9% |  |  |  | C/C1=C/CC[C@@H](C)c2cc(OC(=O)c3ccccc3)c(C)cc2C1 |  | 
3 | 24.4% | 51% | 54.6% | 66.7% | Active | inactive | Active | C/C1=C/CC[C@@H](C)c2cc(O)c(C)cc2C1 |  | 
4 | 48.7% | 46.9% | 33.6% | 44.7% | Active | inactive |  | Cc1cc2c(cc1O)[C@H](C)CC[C@@H]1O[C@]1(C)C2 |  | 
5 | 38.7% | 35.4% | 86.6% | 106% |  |  |  | C/C1=C/c2cc(C)c(OC(=O)c3ccccc3)cc2[C@H](C)CCC1 |  | 
6 | 9.2% | 2.1% | -3.4% | -5.7% |  |  |  | Cc1cc2c(cc1OC(=O)c1ccccc1)[C@@]1(C)CCC[C@H](C)[C@@H]2O1 |  | 
7 | 30.3% | 47.9% | 10.9% | 42.2% |  |  |  | Cc1cc2c(cc1OC(=O)c1ccccc1)[C@H](C)CC[C@@H]1O[C@]1(C)C2 |  | 
8 |  |  |  |  |  |  |  | COc1cc2c(c(OC)c1OC)-c1ccc(OC)c(=O)cc1[C@@H](NC(C)=O)CC2 [COLCHICINE] | 11 nM | 40 nM
9 | 26.1% |  | 76.9% | 46.9% |  |  |  | Cc1cc2c(cc1OC(=O)c1ccccc1)[C@@]1(C)CC[C@H](O1)[C@H](C)C2 |  | 
10 |  | 58.1% |  | 56.2% |  |  |  | C/C1=C/c2cc(C)c(O)cc2[C@H](C)CCC1 |  | 
11 | 30.3% | 8.3% | 19.3% | 36.9% |  |  |  | Cc1cc2c(cc1O)[C@H](C)CCC[C@]1(C)O[C@H]21 |  | 

Row | Structure (SMILES) | inhibition (Sus scrofa [1]) | inhibition (Sus scrofa [2]) | inhibition (Sus scrofa [3]) | inhibition (Sus scrofa [4]) | inhibition (Sus scrofa [5]) | inhibition (Sus scrofa [6]) | Activity (Sus scrofa [7]) | IC50 (HeLa) | IC50 (HCT-116)
12 | Cc1cc2c(cc1O)[C@@]1(C)CC[C@H](O1)[C@H](C)C2 | 40.2% | 43.7% | 66.3% | 67% |  |  |  |  | 
13 | Cc1cc2c(cc1O)[C@@]1(C)CCC[C@H](C)[C@@H]2O1 | 38.7% | 21.9% | 76.1% | 62.5% |  |  |  |  | 
